Test results published in ChEMBL document CHEMBL4765448, “Multiple biological active 4-aminopyrazoles containing trifluoromethyl and their 4-nitroso-precursors: Synthesis and evaluation” (Eur J Med Chem, 2020).
Values after ≈ are worked out from the molar mass of the structure shown. Active and inactive are the calls of the source. No cut-off for these calls is given here.

Key:
Rattus norvegicus [1] = assay: Analgesic activity in rat assessed as prolongation of latency period at 15 mg/kg, ip measured after 1 hr by hot-plate test relative to control; assay type: functional
Outline: (§1)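 Hot-plate test in rats. Compounds were given by intraperitoneal injection. Latency was read at 1 h and, for some compounds, also at 2 h after dosing. Results are expressed as % prolongation of the latent period versus vehicle-treated control. Significance was given as p-values.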

Escherichia coli = assay: Antibacterial activity against Escherichia coli; assay type: functional
Rattus norvegicus [2] = assay: Antiinflammatory activity in rat model of carrageenan-induced paw edema assessed as inhibition of hind paw swelling at 15 mg/kg, ip measured after 3 hrs relative to control; assay type: functional
Candida albicans = assay: Antifungal activity against Candida albicans; assay type: functional
Microsporum canis = assay: Antifungal activity against Microsporum canis; assay type: functional
Streptococcus pyogenes = assay: Antibacterial activity against Streptococcus pyogenes; assay type: functional
Erythrocyte [3] = assay: Antioxidant activity in human erythrocytes assessed as protection against AAPH-induced hemolysis at 50 uM preincubated for 20 mins followed by AAPH addition and measured after 2 hrs by spectrophotometric method relative to control; assay type: functional; details: time 140 min, 2.333 h
Outline: (§2)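 Erythrocyte hemolysis assay with AAPH as the free-radical initiator, testing 50 and 400 µM. Results are expressed as relative protection of membranes against oxidative damage, each the mean of two independent experiments.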

[4] = Antioxidant activity assessed as trolox equivalent of ABTS radical scavenging activity measured after 1 hr by UV-vis spectrophotometric method; assay type: functional
Outline: (§3)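 ABTS cation-radical decolorization was read spectrophotometrically as the fall in absorbance after 1 h. Trolox was the reference. TEAC was taken as the ratio of concentration-response slopes, test/Trolox, and IC50 was also derived. Data are mean ± SEM, n = 3.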

NHDF = assay: Cytotoxicity against HDF cells; assay type: cell-based, Homo sapiens
Shigella flexneri = assay: Antibacterial activity against Shigella flexneri; assay type: functional
[5] = Drug metabolism assessed as nitric oxide release in absence of rat plasma by Griess reagent based assay; assay type: cell-free
Nannizzia gypsea = assay: Antifungal activity against Trichophyton gypseum; assay type: functional
Staphylococcus aureus = assay: Antibacterial activity against Staphylococcus aureus; assay type: functional
Erythrocyte [6] = assay: Antioxidant activity in human erythrocytes assessed as protection against AAPH-induced hemolysis at 400 uM preincubated for 20 mins followed by AAPH addition and measured after 2 hrs by spectrophotometric method relative to control; assay type: functional; details: time 140 min, 2.333 h; outline: as §2
[7] = Antioxidant activity assessed as AAPH scavenging activity by measuring residual fluorescence at 50 uM measured at 1 min interval for 30 mins by ORAC fluorescein assay relative to control; assay type: functional
Outline: (§4)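 ORAC-FL assay with fluorescein as the probe and AAPH as the peroxyl radical generator. The loss of fluorescence over time was followed, and the result is given as % fluorescence restored at 10 and 50 µM. Each value is the mean of two independent experiments.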

Rattus norvegicus [8] = assay: Antiinflammatory activity in rat model of carrageenan-induced paw edema assessed as inhibition of hind paw swelling at 15 mg/kg, ip measured after 1 hr relative to control; assay type: functional
[9] = tested on: Trichophyton interdigitale; assay: Antifungal activity against Trichophyton mentagrophytes var. interdigitale; assay type: functional
Serratia marcescens = assay: Antibacterial activity against Serratia marcescens; assay type: functional
Klebsiella pneumoniae = assay: Antibacterial activity against Klebsiella pneumoniae; assay type: functional
Rattus norvegicus [10] = assay: Antiinflammatory activity in rat model of carrageenan-induced paw edema assessed as inhibition of hind paw swelling at 15 mg/kg, ip measured after 5 hrs; assay type: functional, organism-based
Proteus vulgaris = assay: Antibacterial activity against Proteus vulgaris; assay type: functional
Epidermophyton floccosum = assay: Antifungal activity against Epidermophyton floccosum; assay type: functional
Citrobacter braakii = assay: Antibacterial activity against Citrobacter braakii; assay type: functional
Trichophyton tonsurans = assay: Antifungal activity against Trichophyton tonsurans; assay type: functional
Trichophyton violaceum = assay: Antifungal activity against Trichophyton violaceum; assay type: functional
Pseudomonas aeruginosa = assay: Antibacterial activity against Pseudomonas aeruginosa; assay type: functional
Neisseria gonorrhoeae = assay: Antibacterial activity against Neisseria gonorrhoeae; assay type: functional
HeLa = assay: Cytotoxicity against human HeLa cells; assay type: functional, cell-based; details: for IC50: Homo sapiens, HeLa, read-out: IC50
Trichophyton rubrum = assay: Antifungal activity against Trichophyton rubrum; assay type: functional
[11] = Selectivity index, ratio of IC50 for HDF cells to IC50 for human HeLa cells; assay type: toxicity; details: HDF cells versus HeLa cells, read-out: Ratio IC50
[12] = Acute toxicity in mouse at 150 mg/kg, ip administered as single dose; assay type: organism-based; details: in vivo
Outline: (§5)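 Mice, single intraperitoneal dose, following OECD Guideline for testing of chemicals; three mice per dose level; doses tested 10–300 mg/kg. Read-out is the number of survivors out of 3, used to estimate the expected LD50 range.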

[13] = Drug metabolism assessed as nitric oxide release in presence of rat plasma by Griess reagent based assay; assay type: cell-free
[14] = Antioxidant activity assessed as AAPH scavenging activity by measuring residual fluorescence at 10 uM measured at 1 min interval for 30 mins by ORAC fluorescein assay relative to control; assay type: functional; outline: as §4
Rattus norvegicus [15] = assay: Analgesic activity in rat assessed as prolongation of latency period at 25 mg/kg, ip measured after 1 hr by hot-plate test relative to control; assay type: functional, organism-based; outline: as §1
Rattus norvegicus [16] = assay: Antiinflammatory activity in rat model of carrageenan-induced paw edema assessed as inhibition of hind paw swelling at 25 mg/kg, ip measured after 5 hrs; assay type: functional, organism-based
[17] = Acute toxicity in mouse at 300 mg/kg, ip administered as single dose; assay type: organism-based; details: in vivo; outline: as §5
[18] = tested on: Mycobacterium tuberculosis; assay: Antitubercular activity against Mycobacterium tuberculosis H37Rv; assay type: functional
Outline: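 Mycobacterium tuberculosis strain H37Rv; minimum inhibitory concentration (MIC) taken as the lowest level needed to inhibit bacterial growth; isoniazid and pyrazinamide served as reference drugs.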

[19] = Acute toxicity in mouse at 60 mg/kg, ip administered as single dose; assay type: organism-based; details: in vivo; outline: as §5
[20] = Acute toxicity in mouse at 10 mg/kg, ip administered as single dose; assay type: organism-based; details: in vivo; outline: as §5
[21] = Acute toxicity in mouse at 75 mg/kg, ip administered as single dose; assay type: organism-based; details: in vivo; outline: as §5
[22] = Antioxidant activity assessed as ABTS radical scavenging activity measured after 1 hr by UV-vis spectrophotometric method; assay type: functional; outline: as §3

SMILES	Activity (Rattus norvegicus [1]) [%]	MIC (Escherichia coli) [µg/mL]	MIC (Candida albicans)	MIC (Microsporum canis) [µg/mL]	MIC (Streptococcus pyogenes) [µg/mL]	fold change (FC) (Erythrocyte [3])	MIC (Shigella flexneri) [µg/mL]	MIC (Nannizzia gypsea) [µg/mL]	MIC (Staphylococcus aureus) [µg/mL]	MIC [9] [µg/mL]	MIC (Serratia marcescens) [µg/mL]	MIC (Klebsiella pneumoniae) [µg/mL]	MIC (Proteus vulgaris) [µg/mL]	MIC (Epidermophyton floccosum) [µg/mL]	MIC (Citrobacter braakii) [µg/mL]	MIC (Trichophyton tonsurans) [µg/mL]	MIC (Trichophyton violaceum) [µg/mL]	MIC (Pseudomonas aeruginosa) [µg/mL]	MIC (Neisseria gonorrhoeae) [µg/mL]	MIC (Trichophyton rubrum) [µg/mL]	further results
Cn1nc(C(F)(F)F)c(N=O)c1-c1ccccc1	80.2	> 500	inactive	100 (≈ 392 µM)	> 500	1	> 500	25 (≈ 98 µM)	> 500	12.5 (≈ 49 µM)	> 500	> 500	> 500	0.38 (≈ 1.49 µM)	> 500	3.12 (≈ 12.2 µM)	6.25 (≈ 24.5 µM)	> 500	62.5 (≈ 245 µM)	12.5 (≈ 49 µM)	inhibition (Rattus norvegicus [2]): inactive; Activity [4]: 0.01 equiv; IC50 (NHDF; Homo sapiens, NHDF, read-out: IC50): 49.5 µM; Drug metabolism [5]: Metabolite not detected; fold change (FC) (Erythrocyte [6]): 1.02; Activity [7]: 16.1%; inhibition (Rattus norvegicus [8]): inactive; Activity (Rattus norvegicus [10]): Active; Activity (HeLa): Dose-dependent effect; IC50 (HeLa): 63.9 µM; selectivity ratio [11]: 0.77; Activity [12]: Non-Toxic; Drug metabolism [13]: Metabolite detected; Activity [14]: 3%
Cc1ccc(-c2c(N=O)c(C(F)(F)F)nn2-c2ccc(S(N)(=O)=O)cc2)cc1	–	> 250	> 200 µg/mL	200 (≈ 487 µM)	> 250	–	> 250	200 (≈ 487 µM)	> 250	200 (≈ 487 µM)	> 250	> 250	> 250	200 (≈ 487 µM)	> 250	200 (≈ 487 µM)	> 200	> 250	31.2 (≈ 76 µM)	200 (≈ 487 µM)	Activity (Rattus norvegicus [15]): inactive; Activity (Rattus norvegicus [16]): inactive; Activity [17]: Non-Toxic
Cl.Cn1nc(C(F)(F)F)c(N)c1-c1ccccc1	100.74	> 250	> 200 µg/mL	200	> 250	1.19	> 250	> 200	> 250	> 200	> 250	> 250	> 250	200	> 250	> 200	200	> 250	> 250	200	inhibition in vivo at 15 mg/kg (Rattus norvegicus [2]): 32.9%; Activity [4]: inactive; IC50 (NHDF; nhdf): Not Active; fold change (FC) (Erythrocyte [6]): 1.11; Activity [7]: 79%; inhibition in vivo at 15 mg/kg (Rattus norvegicus [8]): 54.3%; Activity (Rattus norvegicus [10]): Active; MIC [18]: 12.5 µg/mL; Activity [19]: Non-Toxic; Activity (HeLa): Dose-dependent effect; IC50 (HeLa): 0.074 µM; selectivity ratio [11]: > 1350; Activity [14]: 38.2%
Cl.Nc1c(C(F)(F)F)n[nH]c1-c1cccs1	–	> 250	> 200 µg/mL	200	> 250	–	> 250	> 200	> 250	> 200	> 250	> 250	> 250	200	> 250	> 200	> 200	> 250	62.5	200	Activity [20]: Non-Toxic; Activity [21]: Toxic; IC50 [22]: 13.3 µM; Activity [12]: Toxic
